Assay results: ChEMBL document CHEMBL3124793, “Discovery of spirofused piperazine and diazepane amides as selective histamine-3 antagonists with in vivo efficacy in a mouse model of cognition” (J Med Chem, 2014)
Values after ≈ are worked out from the molar mass of the structure shown. Active and inactive are the calls of the source. No cut-off for these calls is given here.

What was measured:
Histamine H3 receptor [1] = target: T1, Histamine H3 receptor (Homo sapiens, UniProt Q9Y5N1); test: Antagonist activity at human histamine H3 receptor long form expressed in CHOK1 cells assessed as inhibition of R-alpha-methylhistamine-induced [35S]GTPgammaS binding after 3 hrs by scintillation proximity assay; type: functional, cell-based, CHO-K1
T1 sequence (Q9Y5N1 whole entry): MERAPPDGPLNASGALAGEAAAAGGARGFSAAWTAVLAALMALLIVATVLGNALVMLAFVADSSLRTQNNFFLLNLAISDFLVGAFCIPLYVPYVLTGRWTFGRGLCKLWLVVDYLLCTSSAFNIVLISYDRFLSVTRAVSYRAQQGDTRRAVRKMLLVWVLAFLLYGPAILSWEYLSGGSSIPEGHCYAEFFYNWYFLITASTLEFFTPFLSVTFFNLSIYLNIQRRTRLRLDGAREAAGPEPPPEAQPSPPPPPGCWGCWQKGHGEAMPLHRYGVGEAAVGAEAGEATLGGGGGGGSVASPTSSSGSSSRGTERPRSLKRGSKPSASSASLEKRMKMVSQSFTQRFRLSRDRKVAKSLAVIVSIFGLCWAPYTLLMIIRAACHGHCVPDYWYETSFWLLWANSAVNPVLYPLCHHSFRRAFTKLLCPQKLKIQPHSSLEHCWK
Procedure, shortened: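 Membranes from CHO-K1 cells stably expressing human H3R long form (445 aa) incubated 3 h with test compound, 25 nM R-α-methylhistamine, 10 μM GDP, 0.2 nM [35S]GTPγS and WGA PVT SPA beads; bead-bound [35S]GTPγS counted by scintillation. Average of n > 2, standard error <20%.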

Rattus norvegicus [2] = test: […] clearance in rat at 2.3 umol/kg, iv; type: ADME, organism-based; details: in vivo
Procedure, shortened: (§1)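 IV dosing in male fasted rats, doses in μmol/kg; mean Vss, half-life and clearance derived; number of rats per compound reported.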

[3] = Half life in rat at 2.3 umol/kg, iv; type: ADME, organism-based; details: in vivo; procedure, shortened: as §1
[4] = Volume of distribution at steady state in rat at 2.3 umol/kg, iv; type: ADME, organism-based; details: in vivo, read-out: Vdss; procedure, shortened: as §1
[5] = Intrinsic clearance in rat liver microsomes; type: ADME; details: read-out: CLH
[6] = Intrinsic clearance in human liver microsomes; type: ADME; details: read-out: CLH
Procedure, shortened: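 Human liver microsomal clearance, expressed as μL/min/mg.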

MDCK = test: Efflux ratio of apparent permeability from apical to basolateral side over basolateral to apical side in MDCK cells; type: ADME, cell-based, Canis lupus familiaris; details: dog
Procedure, shortened: (§2)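 MDCK monolayers; A-to-B Papp in 1 × 10⁻⁶ cm/s; efflux taken as ratio of A-to-B Papp over B-to-A Papp.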

[7] = Apparent permeability from apical to basolateral side in MDCK cells; type: ADME, cell-based, Canis lupus familiaris; details: dog; procedure, shortened: as §2
[8] = Equilibrium solubility of the compound at pH 7.4; type: physicochemical; details: buffer
[9] = target: Voltage-gated inwardly rectifying potassium channel KCNH2 (Homo sapiens, UniProt Q12809); test: Inhibition of human ERG expressed in CHOK1 cells by electrophysiological analysis
Sequence of Voltage-gated inwardly rectifying potassium channel KCNH2 (Q12809 whole entry): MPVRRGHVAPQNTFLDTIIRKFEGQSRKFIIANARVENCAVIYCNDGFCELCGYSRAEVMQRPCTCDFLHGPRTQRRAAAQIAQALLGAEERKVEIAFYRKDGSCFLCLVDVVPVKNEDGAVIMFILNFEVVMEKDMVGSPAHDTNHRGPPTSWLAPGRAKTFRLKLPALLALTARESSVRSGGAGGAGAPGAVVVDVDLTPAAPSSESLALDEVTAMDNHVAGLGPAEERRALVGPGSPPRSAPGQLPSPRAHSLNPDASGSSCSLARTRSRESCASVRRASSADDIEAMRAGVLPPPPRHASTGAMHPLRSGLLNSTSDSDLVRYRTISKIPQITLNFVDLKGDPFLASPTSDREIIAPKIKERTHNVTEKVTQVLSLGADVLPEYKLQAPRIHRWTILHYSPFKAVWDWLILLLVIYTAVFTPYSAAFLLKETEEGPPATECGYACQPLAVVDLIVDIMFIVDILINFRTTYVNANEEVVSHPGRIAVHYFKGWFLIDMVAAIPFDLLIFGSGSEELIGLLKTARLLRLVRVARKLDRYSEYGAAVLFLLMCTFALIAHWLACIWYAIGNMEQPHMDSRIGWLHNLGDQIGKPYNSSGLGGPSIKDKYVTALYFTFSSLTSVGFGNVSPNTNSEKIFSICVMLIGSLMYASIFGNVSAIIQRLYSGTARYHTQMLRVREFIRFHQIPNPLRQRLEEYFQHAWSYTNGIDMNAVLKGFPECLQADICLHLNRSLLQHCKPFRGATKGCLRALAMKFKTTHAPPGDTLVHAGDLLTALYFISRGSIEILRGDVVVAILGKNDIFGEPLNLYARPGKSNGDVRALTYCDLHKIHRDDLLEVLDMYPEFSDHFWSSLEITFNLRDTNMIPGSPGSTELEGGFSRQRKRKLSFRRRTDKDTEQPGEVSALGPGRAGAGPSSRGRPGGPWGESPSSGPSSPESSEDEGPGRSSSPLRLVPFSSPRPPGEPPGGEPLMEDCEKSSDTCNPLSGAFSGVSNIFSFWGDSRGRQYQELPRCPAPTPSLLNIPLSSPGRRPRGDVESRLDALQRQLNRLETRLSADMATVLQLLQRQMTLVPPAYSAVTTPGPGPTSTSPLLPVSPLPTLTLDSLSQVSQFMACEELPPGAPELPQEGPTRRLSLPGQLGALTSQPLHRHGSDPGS

[10] = Octanol-water partition coefficient, log D of the compound by shake flask HPLC analysis; type: physicochemical
Procedure, shortened: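 logD between octanol and water by shake-flask with HPLC analysis.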

Histamine H3 receptor [11] = target: T1, Histamine H3 receptor; test: Displacement of [3H]-N-alpha-methylhistamine from human histamine H3 receptor expressed in CHOK1 cells after 1.5 hrs by scintillation proximity assay; type: cell-based, CHO-K1
Procedure, shortened: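 Human H3R-CHO-K1 membranes incubated 1.5 h with test compound and [3H]-N-α-methylhistamine in SPA format; nonspecific binding defined with 10 μM imetit; bead-bound radioligand counted. Average of n > 2, standard error <50%.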

[12] = Percentage unbound in rat plasma; type: ADME, cell-free
Procedure, shortened: (§3)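 Plasma protein binding in human or rat plasma, expressed as percent free.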

[13] = Percentage unbound in human plasma; type: ADME, cell-free; procedure, shortened: as §3
Histamine H3 receptor [14] = target: T1, Histamine H3 receptor; test: Inverse agonist activity at human histamine H3 receptor long form expressed in CHOK1 cells assessed as reduction in [35S]GTPgammaS binding after 3 hrs by scintillation proximity assay; type: functional, cell-based; details: CHO-K1
Procedure, shortened: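 Basal [35S]GTPγS binding, without agonist stimulation, to membranes expressing recombinant human H3R.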

Rattus norvegicus [15] = test: […] clearance in rat at 1.8 umol/kg, iv; type: ADME, organism-based; details: in vivo; procedure, shortened: as §1
[16] = Half life in rat at 1.8 umol/kg, iv; type: ADME, organism-based; details: in vivo; procedure, shortened: as §1
[17] = Volume of distribution at steady state in rat at 1.8 umol/kg, iv; type: ADME, organism-based; details: in vivo, read-out: Vdss; procedure, shortened: as §1

| Compound | IC50 (Histamine H3 receptor [1]) [nM] | logD [10] | Ki (Histamine H3 receptor [11]) [nM] | IC50 [9] [µM] | further results |
| --- | --- | --- | --- | --- | --- |
| O=C(c1ccccc1)N1CCC2(CC1)CCN(C(=O)C1CCN(C3CCC3)CC1)C2 | 340 |  |  |  |  |
| O=C(N1CCCN(C2CCC2)CC1)N1CCC2(CCCN(C3CCOCC3)C2)C1 (stereo unspecified) | 4.4 | 0.23 |  | > 33 |  |
| CC(C)N1CCN(C(=O)[C@@H]2CC23CCN(C2CCOCC2)CC3)CC1 | 87 | -0.35 | 16 |  |  |
| CC(C)N1CCN(C(=O)C2CC23CCN(C2CCOCC2)CC3)CC1 (racemic) | 3.2 |  | 3 |  | microsomal CLint [5]: 24 µL/min/mg; microsomal CLint [6]: < 4 µL/min/mg; fraction unbound [12]: 0.69; Papp A→B [7]: 5.4 ×10⁻⁶ cm/s; fraction unbound [13]: 0.87; solubility thermodynamic [8]: > 500 µM |
| CC(C)N1CCN(C(=O)N2CC3(CCN(C4CCOCC4)CC3)C2)CC1 | 900 |  | 97 |  |  |
| O=C(N1CCCN(C2CCC2)CC1)N1CCC2(CCN(S(=O)(=O)c3ccccc3)CC2)C1 | 2.7 | 1.71 |  | > 33 |  |
| CC(C)S(=O)(=O)N1CCC2(CCN(C(=O)N3CCCN(C4CCC4)CC3)C2)CC1 | 3.2 | 0.8 |  | > 33 | CL (Rattus norvegicus [15]): 53 mL/min/kg; half-life [16]: 36 min; Vd [17]: 2.1 L/kg; microsomal CLint [5]: 34 µL/min/mg; microsomal CLint [6]: 20 µL/min/mg; Ratio (MDCK): 6; Papp A→B [7]: 7.8 ×10⁻⁶ cm/s; solubility thermodynamic [8]: > 500 µM |
| CC(C)N1CCN(C(=O)N2CCC3(CCCN(C4CCOCC4)C3)C2)CC1 (stereo unspecified) | 140 | -0.19 |  | > 33 |  |
| O=C(c1ccccc1)N1CCC2(CC1)CCN(C(=O)N1CCCN(C3CCC3)CC1)C2 | 3.6 | 1.22 |  | > 33 |  |

Continued, in another order:

| IC50 (Histamine H3 receptor [1]) [nM] | logD [10] | Ki (Histamine H3 receptor [11]) [nM] | Compound | IC50 [9] [µM] | further results |
| --- | --- | --- | --- | --- | --- |
| 13 | 1.8 |  | O=C(c1ccccc1)N1CCC2(CC1)CCN(C(=O)N1CCN(C3CCC3)CC1)C2 | > 33 | CL (Rattus norvegicus [2]): 91 mL/min/kg; half-life [3]: 66 min; Vd [4]: 3.7 L/kg; microsomal CLint [5]: 25 µL/min/mg; microsomal CLint [6]: 18 µL/min/mg; Ratio (MDCK): 4.5; Papp A→B [7]: 8.8 ×10⁻⁶ cm/s; solubility thermodynamic [8]: > 500 µM |
| 4 | 1.01 |  | O=C(c1ccccc1)N1CCCC2(CCN(C(=O)N3CCCN(C4CCC4)CC3)C2)C1 (stereo unspecified) |  |  |
| 12 | 0.74 | 26 | O=C(C1CC12CCN(C1CCOCC1)CC2)N1CCN(C2CCCCC2)CC1 (racemic) |  |  |
|  |  | > 10000 | O=C(C1CC12CCC(C1CCCCC1)CC2)N1CCN(C2CCC2)CC1 (racemic) |  | solubility thermodynamic [8]: 1 µM (≈ 0.359 µg/mL) |
|  | 2.81 | 103 | O=C(C1CC12CCN(Cc1ccccc1)CC2)N1CCN(C2CCCCC2)CC1 (racemic) |  |  |
| 3.6 | 0.24 | 1.3 | O=C(C1CC12CCN(C1CCOCC1)CC2)N1CCN(C2CCC2)CC1 (racemic) |  | microsomal CLint [5]: < 4 µL/min/mg; microsomal CLint [6]: 29 µL/min/mg; fraction unbound [12]: 0.8; Papp A→B [7]: 3.9 ×10⁻⁶ cm/s; fraction unbound [13]: 0.91; solubility thermodynamic [8]: > 500 µM; Activity (Histamine H3 receptor [14]): Active |
|  | 3.63 | 1670 | O=C(C1CC12CCN(c1ccccc1)CC2)N1CCN(C2CCCCC2)CC1 (racemic) |  |  |
| 360 | -1 | 439 | O=C(C1CC12CCNCC2)N1CCN(C2CCCCC2)CC1 (racemic) | > 33 |  |
|  |  | 65 | O=C(C1CC12CCN(C1CCOCC1)CC2)N1CCN(C2CCCCCC2)CC1 (racemic) |  |  |
| 1100 |  | 1300 | CN1CCN(C(=O)C2CC23CCN(C2CCOCC2)CC3)CC1 (racemic) |  |  |
| 17 | 0.18 | 3 | O=C(C1CC12CCN(C1CCOCC1)CC2)N1CCCN(C2CCC2)CC1 (racemic) |  |  |
| 21 | 2.27 |  | O=C(N1CCN(C2CCC2)CC1)N1CCC2(CCN(S(=O)(=O)c3ccccc3)CC2)C1 |  |  |
